Among the data in ChEMBL document CHEMBL1149174, “Synthesis and structure-activity relationship of acrylamides as KCNQ2 potassium channel openers” (J Med Chem, 2004) are KCNQ2 current values, retold here.

The target in this assay is Potassium voltage-gated channel subfamily KQT member 2 (Mus musculus) (UniProt Q9Z351). The assay is described as follows: Ability to open cloned mKCNQ2 channel expressed in Xenopus laevis oocytes at 10 uM expressed as percent of compound-free control current at -40 mV. It counts as functional, cell-based. The note with it: Oocyte. The method, boiled down:
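Two-electrode voltage clamp of Xenopus laevis oocytes injected with ~50 nL mKCNQ2 cRNA, kept at 17 °C in ND96 (mM: NaCl 90, KCl 1.0, CaCl2 1.0, MgCl2 1.0, HEPES 5.0, pH 7.5) with 5% horse serum and penicillin/streptomycin. Holding potential -90 mV, 10 mV steps from -80 to +40 mV. Current at -40 mV with 10 μM compound taken as % of compound-free control; mean ± SEM of ≥5 oocytes.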

SMILES strings stand for the structures.

Sequence of Potassium voltage-gated channel subfamily KQT member 2 (Mus musculus) (Q9Z351 whole entry): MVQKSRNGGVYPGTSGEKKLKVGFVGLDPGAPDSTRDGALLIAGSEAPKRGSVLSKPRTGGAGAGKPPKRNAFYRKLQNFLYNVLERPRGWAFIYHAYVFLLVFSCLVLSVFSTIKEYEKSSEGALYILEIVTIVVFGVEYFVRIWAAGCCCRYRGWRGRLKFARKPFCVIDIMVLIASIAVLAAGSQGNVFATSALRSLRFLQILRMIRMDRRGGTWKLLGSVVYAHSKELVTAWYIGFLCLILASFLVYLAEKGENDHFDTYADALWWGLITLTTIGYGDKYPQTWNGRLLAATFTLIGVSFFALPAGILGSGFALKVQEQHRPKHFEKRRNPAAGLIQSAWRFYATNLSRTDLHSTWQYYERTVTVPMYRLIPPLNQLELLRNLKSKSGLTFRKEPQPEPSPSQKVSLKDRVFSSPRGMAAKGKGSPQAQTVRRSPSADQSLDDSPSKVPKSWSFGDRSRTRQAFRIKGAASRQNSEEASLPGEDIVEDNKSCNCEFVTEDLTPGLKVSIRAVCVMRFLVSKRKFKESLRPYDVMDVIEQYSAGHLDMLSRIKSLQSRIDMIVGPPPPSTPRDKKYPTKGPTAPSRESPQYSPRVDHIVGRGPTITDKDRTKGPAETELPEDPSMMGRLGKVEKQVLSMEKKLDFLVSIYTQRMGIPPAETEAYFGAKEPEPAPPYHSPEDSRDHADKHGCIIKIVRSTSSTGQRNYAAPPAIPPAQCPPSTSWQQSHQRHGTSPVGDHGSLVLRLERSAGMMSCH

Compound `C[C@H](NC(=O)/C=C/c1cccc(F)c1)c1cccc(N2CCOCC2)c1` returned a KCNQ2 current at -40 mV as percent of compound-free control of 127%. The result for `COc1cccc(/C=C/C(=O)N[C@@H](C)c2cccc(N3CCOCC3)c2)c1` reads 132%. Then `C[C@@H](c1cccc(N2CCOCC2)c1)N(C)C(=O)/C=C/c1ccccc1`, with 72%; and `CC1CN(c2cccc([C@H](C)NC(=O)/C=C/c3ccccc3F)c2)CC(C)O1` (stereo partly specified), with 135%. The result for `C[C@H](NC(=O)/C=C/c1ccccc1F)c1cccc(N2CCN(C)CC2)c1` reads 107%; that for `COc1ccccc1/C=C/C(=O)N[C@@H](C)c1cccc(N2CCOCC2)c1`, 99%; that for `C[C@H](NC(=O)/C=C/c1ccc(F)cc1F)c1cccc(N2CCOCC2)c1`, 124%. As for `C[C@H](NC(=O)/C=C/c1ccccc1F)c1cccc(N2CCOCC2)c1`, the KCNQ2 current at -40 mV as percent of compound-free control came to 121%.

`COc1ccc(/C=C/C(=O)N[C@@H](C)c2cccc(N3CCOCC3)c2)cc1` registered a KCNQ2 current at -40 mV as percent of compound-free control of 140%. Then `C[C@H](NC(=O)/C=C/c1ccc(F)cc1)c1cccc(N2CCOCC2)c1`, with 88%; and `C[C@@H](NC(=O)/C=C/c1ccccc1)c1cccc(N2CCOCC2)c1`, with 96%.

Take `C[C@H](NC(=O)/C=C/c1ccccc1)c1cccc(N2CCCOCC2)c1`: the KCNQ2 current at -40 mV as percent of compound-free control came out at 110%.

`C[C@H](NC(=O)/C=C/c1ccc(F)cc1)c1ccc(F)c(N2CCOCC2)c1` showed a KCNQ2 current at -40 mV as percent of compound-free control of 142%. The result for `COc1ccc([C@H](C)NC(=O)/C=C/c2ccccc2)cc1N1CCOCC1` reads 96%; that for `C[C@H](NC/C=C/c1ccccc1)c1cccc(N2CCOCC2)c1`, 98%. The result for `C[C@H](NC(=O)/C=C/c1ccccc1)c1ccc(F)c(N2CCOCC2)c1` reads 129%; that for `CC1CN(c2cccc([C@H](C)NC(=O)/C=C/c3ccc(F)cc3)c2)CC(C)O1` (stereo partly specified), 133%. The result for `C[C@H](NC(=O)/C=C/c1ccccc1)c1cccc(N2CCOCC2)c1` reads 163%; that for `CC1CN(c2cccc([C@H](C)NC(=O)/C=C/c3ccccc3)c2)CC(C)O1` (stereo partly specified), 138%; that for `C[C@H](NC(=O)/C=C/c1cc(F)ccc1F)c1cccc(N2CCOCC2)c1`, 102%.

In turn, `C[C@H](NC(=O)CCc1ccccc1)c1cccc(N2CCOCC2)c1` came in with a KCNQ2 current at -40 mV as percent of compound-free control of 105%. Then `COc1ccc(N2CCOCC2)cc1[C@H](C)NC(=O)/C=C/c1ccccc1`, with 98%; and `C[C@H](NC(=O)/C=C/c1ccccc1)c1cccc(N2CC3CC2CO3)c1` (stereo partly specified), with 104%.

The compound `C[C@H](NC(=O)/C=C/c1ccccc1)c1cccc(N(C)C)c1` displayed a KCNQ2 current at -40 mV as percent of compound-free control of 110%. Turning to `O=C(/C=C/c1ccccc1)NCc1cccc(N2CCOCC2)c1`, the KCNQ2 current at -40 mV as percent of compound-free control was 110%. `CC1=C(C(=O)N[C@@H](C)c2cccc(N3CCOCC3)c2)Cc2ccccc21` returned a KCNQ2 current at -40 mV as percent of compound-free control of 101%.
